Measured values pooled from the literature.
Each line is one published result; the experiments were not run side by side. ≈ marks a conversion by molar mass, not a printed value.

N#Cc1c(-c2ccc(OCc3ccccc3)cc2)c(C(N)=S)c(N)n(N)c1=O
inhibition zone (Enterobacter cloacae; microbial growth, well diffusion; ATCC23355; 500 µg/mL): 15 mm

CN(Cc1ccc(C2(C(F)(F)F)CC2)cc1)Cc1cccc2ccccc12
inhibition zone (Trichophyton mentagrophytes; microbial growth, disc diffusion; ATCC18748; 0.256 µg/mL, 72 h): ≥ 55 mm

N#Cc1c(-c2ccc(OCc3ccccc3)cc2)c(C(N)=O)c(N)n(N)c1=O
inhibition zone (Enterobacter cloacae; microbial growth, well diffusion; ATCC23355; 500 µg/mL): 10 mm

O=C1C=C2NCCc3c[nH]c(c32)C1=O
IC50 (Babesia divergens; parasite growth, SYBR Green; 60 h, blood stage): 10000 nM

CN(C)c1ccc(-c2c(C(N)=O)c(N)n(N)c(=O)c2C#N)cc1
inhibition zone (Enterobacter cloacae; microbial growth, well diffusion; ATCC23355; 500 µg/mL): 17 mm

CN(Cc1ccc(C(C)(C)C)cc1)Cc1cccc2ccccc12
inhibition zone (Trichophyton mentagrophytes; microbial growth, disc diffusion; ATCC18748; 0.002 µg/mL, 72 h): 27.8 mm

Cn1cc2c3c1C(=O)C(NCCc1ccc(O)cc1)=CC3=NCC2
IC50 (Babesia divergens; parasite growth, SYBR Green; 60 h, blood stage): 1000 nM

COC1=CC(=O)c2ccccc2C1=O
MIC (Trichophyton mentagrophytes; microbial growth, broth dilution; ATCC9533; 96 h): 6.25 µg/mL (≈ 33.2 µM)

COC(CNC1=CC2=NCCc3c[nH]c(c32)C1=O)c1c[nH]c2ccccc12 (stereo not drawn)
IC50 (Babesia divergens; parasite growth, SYBR Green; 60 h, blood stage): 578 nM

CN(C)c1ccc(-c2c(C(N)=S)c(N)n(N)c(=O)c2C#N)cc1
inhibition zone (Enterobacter cloacae; microbial growth, well diffusion; ATCC23355; 500 µg/mL): 14 mm

NC1=CC2=NCCc3c[nH]c(c32)C1=O
IC50 (Babesia divergens; parasite growth, SYBR Green; 60 h, blood stage): 411 nM

C[C@@H]1[C@H](O)[C@@H](C)/C=C/C=C/C=C/C=C/C=C/C=C/C=C/[C@H](O[C@@H]2O[C@H](C)[C@@H](O)[C@H](N)[C@@H]2O)C[C@@H]2O[C@](O)(C[C@@H](O)C[C@@H](O)[C@H](O)CC[C@@H](O)C[C@@H](O)CC(=O)O[C@H]1C)C[C@H](O)[C@H]2C(=O)O
MIC (Trichophyton mentagrophytes; microbial growth, broth dilution; ATCC9533; 96 h): 8 µg/mL (≈ 8.66 µM)
